Key:
Ishikawa [1] = assay: Antiproliferative activity against human Ishikawa cells assessed as growth inhibition at 30 ug/mL after 72 hrs by MTT assay; format: functional; conditions: read-out: GI
Method in brief: (§1)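 MTT assay on human HeLa, Ishikawa and MCF7 cells seeded at 5000/well and left to attach overnight. Medium was then replaced with medium containing test substances (DMSO stocks, final DMSO up to 0.3%). After 72 h, MTT was added for 4 h, formazan was dissolved in DMSO and absorbance read at 545 nm. Untreated cells served as negative control and cisplatin as positive control. Two plates were run, each with at least five parallel wells.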

Ishikawa [2] = assay: Antiproliferative activity against human Ishikawa cells assessed as growth inhibition at 10 ug/mL after 72 hrs by MTT assay; format: functional; conditions: read-out: GI; method in brief: as §1
HeLa [3] = assay: Antiproliferative activity against human HeLa cells assessed as growth inhibition at 10 ug/mL after 72 hrs by MTT assay; format: functional; conditions: read-out: GI; method in brief: as §1
[4] = biological target: T1, ATP-dependent translocase ABCB1 (Homo sapiens, UniProt P08183); assay: Inhibition of MDR1-mediated rhodamine 123 uptake expressed in mouse L5178Y cells transfected with pHa MDR1/A assessed as fluorescence activity ratio at 40 ug/mL by flow cytometry relative to untreated control; format: cell-based
Method in brief: (§2)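 Mouse L5178 lymphoma cells transfected with pHa MDR1/A retrovirus were kept under 60 ng/mL colchicine, alongside L5178Y parent cells, in McCoy's 5A medium with 10% horse serum. Cells at 2×10^6/mL in serum-free medium were preincubated with compound (4.0 or 40.0 μg/mL, in DMSO) for 10 min at room temperature. Rhodamine 123 was then added (5.2 μM final) for 20 min at 37 °C, and cells were washed and measured by flow cytometry. R compares treated versus untreated MDR cells relative to parental cells. Verapamil served as positive control.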

HeLa [5] = assay: Antiproliferative activity against human HeLa cells assessed as growth inhibition at 30 ug/mL after 72 hrs by MTT assay; format: functional; conditions: read-out: GI; method in brief: as §1
MCF7 [6] = assay: Antiproliferative activity against human MCF7 cells assessed as growth inhibition at 30 ug/mL after 72 hrs by MTT assay; format: functional; conditions: MCF7, 72 h, read-out: GI; method in brief: as §1
[7] = biological target: T1, ATP-dependent translocase ABCB1; assay: Inhibition of MDR1-mediated rhodamine 123 uptake expressed in mouse L5178Y cells transfected with pHa MDR1/A assessed as fluorescence activity ratio at 4 ug/mL by flow cytometry relative to untreated control; format: cell-based; method in brief: as §2
MCF7 [8] = assay: Antiproliferative activity against human MCF7 cells assessed as growth inhibition at 10 ug/mL after 72 hrs by MTT assay; format: functional; conditions: MCF7, 72 h, read-out: GI; method in brief: as §1

T1 sequence (P08183 whole entry): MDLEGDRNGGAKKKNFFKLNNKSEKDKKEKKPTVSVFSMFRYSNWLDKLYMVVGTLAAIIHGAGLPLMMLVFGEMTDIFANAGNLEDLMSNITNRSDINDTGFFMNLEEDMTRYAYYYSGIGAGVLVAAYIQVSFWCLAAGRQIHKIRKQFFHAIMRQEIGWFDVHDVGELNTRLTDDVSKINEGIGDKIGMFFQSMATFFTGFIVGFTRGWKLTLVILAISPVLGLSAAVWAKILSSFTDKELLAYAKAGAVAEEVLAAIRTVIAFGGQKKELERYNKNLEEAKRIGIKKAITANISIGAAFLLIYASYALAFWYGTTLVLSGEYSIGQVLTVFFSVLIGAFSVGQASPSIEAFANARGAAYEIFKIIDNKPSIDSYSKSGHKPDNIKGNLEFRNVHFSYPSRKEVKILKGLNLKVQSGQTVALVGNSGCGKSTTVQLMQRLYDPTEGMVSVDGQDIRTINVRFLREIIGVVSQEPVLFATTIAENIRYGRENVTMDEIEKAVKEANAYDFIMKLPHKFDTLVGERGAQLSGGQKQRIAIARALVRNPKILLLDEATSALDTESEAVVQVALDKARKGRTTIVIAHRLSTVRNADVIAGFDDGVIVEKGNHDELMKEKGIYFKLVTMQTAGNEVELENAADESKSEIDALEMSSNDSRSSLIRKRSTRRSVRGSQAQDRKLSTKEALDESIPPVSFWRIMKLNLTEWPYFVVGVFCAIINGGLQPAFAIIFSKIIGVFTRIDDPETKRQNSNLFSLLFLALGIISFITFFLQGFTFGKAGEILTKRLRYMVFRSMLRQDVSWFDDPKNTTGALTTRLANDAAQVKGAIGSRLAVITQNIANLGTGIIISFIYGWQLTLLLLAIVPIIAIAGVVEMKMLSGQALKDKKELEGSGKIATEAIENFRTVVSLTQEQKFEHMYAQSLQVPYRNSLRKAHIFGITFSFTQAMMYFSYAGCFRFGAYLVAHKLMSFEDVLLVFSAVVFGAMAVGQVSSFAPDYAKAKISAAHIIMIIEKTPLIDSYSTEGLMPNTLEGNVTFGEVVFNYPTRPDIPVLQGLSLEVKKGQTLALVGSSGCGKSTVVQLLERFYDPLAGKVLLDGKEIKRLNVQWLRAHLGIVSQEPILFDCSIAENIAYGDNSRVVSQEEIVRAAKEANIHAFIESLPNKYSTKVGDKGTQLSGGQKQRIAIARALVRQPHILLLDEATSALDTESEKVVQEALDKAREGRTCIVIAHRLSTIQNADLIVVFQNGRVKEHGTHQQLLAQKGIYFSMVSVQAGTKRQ

Structure (SMILES)	inhibition of growth at 30 µg/mL (Ishikawa [1])	inhibition of growth at 10 µg/mL (Ishikawa [2])	inhibition of growth at 10 µg/mL (HeLa [3])	Ratio [4]	inhibition of growth at 30 µg/mL (HeLa [5])	inhibition of growth at 30 µg/mL (MCF7 [6])	Ratio [7]	inhibition of growth at 10 µg/mL (MCF7 [8])
C=C1[C@H](OC(=O)C(C)C)[C@@H](OC(C)=O)[C@@H](OC(C)=O)C(C)(C)[C@@H]2O[C@](O)([C@H](C)[C@@H]2OC(C)=O)[C@@]2(OC(C)=O)C[C@@](C)(OC(C)=O)[C@H](OC(C)=O)[C@@H]2[C@H]1OC(C)=O	17.7%	12%	10.6%	1	17.8%	11.4%	1.4	9.8%
C=C1[C@H](OC(=O)C(C)C)CC(=O)C(C)(C)/C=C/[C@@H](C)C(=O)[C@@]2(OC(C)=O)C[C@H](C)[C@H](OC(C)=O)[C@@H]2[C@H]1OC(C)=O	98.4%	18.4%	19.1%	52.5	64.5%	81.4%	24.9	46.8%
C=C1[C@H](OC(=O)C(C)C)C[C@@H](OC(=O)c2cccnc2)C(C)(C)/C=C/[C@@H](C)C(=O)[C@@]2(OC(C)=O)C[C@@](C)(OC(C)=O)[C@H](OC(C)=O)[C@@H]2[C@H]1OC(C)=O	26.6%	17.5%	6.4%	36.4	1.1%	16.7%	23.8	3.6%
C=C1[C@H](OC(=O)C(C)C)C[C@@H](OC(=O)c2cccnc2)C(C)(C)/C=C/[C@@H](C)C(=O)[C@@]2(OC(C)=O)C[C@H](C)[C@H](OC(C)=O)[C@@H]2[C@H]1OC(C)=O	16.4%	5.9%	18.3%	119.9	4.5%	14.4%	16.6	18.5%
C=C1[C@H](OC(C)=O)C[C@@H](OC(=O)c2cccnc2)C(C)(C)/C=C/[C@@H](C)C(=O)[C@@]2(OC(C)=O)C[C@@](C)(OC(C)=O)[C@H](OC(C)=O)[C@@H]2[C@H]1OC(C)=O	13.9%	8.1%	13.9%	2.3	17.9%	36.3%	1.7	20.3%
CC(=O)O[C@H]1[C@H]2OC(=O)CC[C@](O)([C@@H]1OC(=O)C(C)C)[C@H](OC(C)=O)[C@H]1[C@@H](OC(C)=O)[C@](C)(OC(C)=O)C[C@]1(OC(C)=O)C(=O)[C@H](C)[C@H]1O[C@@H]1C2(C)C	33%	31.5%	5.3%	17.5	20.8%	29.2%	5.9	24.8%
C=C1[C@H](OC(=O)C(C)C)[C@@H](OC(C)=O)[C@@H](OC(C)=O)C(C)(C)/C=C/[C@@H](C)C(=O)[C@@]2(OC(C)=O)C[C@@](C)(OC(C)=O)[C@H](OC(C)=O)[C@@H]2[C@H]1OC(C)=O	17.1%	21.4%	2.9%	14.8	10.9%	23.3%	5.5	8.7%
C=C1[C@H](OC(C)=O)CC(=O)C(C)(C)/C=C/[C@@H](C)C(=O)[C@@]2(OC(C)=O)C[C@@](C)(OC(C)=O)[C@H](OC(C)=O)[C@@H]2[C@H]1OC(C)=O [ESULATIN B]	35%	11.6%	17.3%	7.8	36.3%	43.3%	2.6	29.9%
C=C1[C@H](OC(C)=O)C[C@@H](OC(C)=O)C(C)(C)/C=C/[C@@H](C)C(=O)[C@@]2(OC(C)=O)C[C@@](C)(OC(C)=O)[C@H](OC(C)=O)[C@@H]2[C@H]1OC(C)=O [ESULATIN D]	29.9%	29.4%	11.4%	15.2	26.7%	13.5%	4.6	9.5%
C=C1/C=C\C(=O)C(C)(C)/C=C/[C@@H](C)C(=O)[C@@]2(OC(C)=O)C[C@@](C)(OC(C)=O)[C@H](OC(C)=O)[C@@H]2[C@H]1OC(C)=O [ESULATIN E]	54.1%	35.6%	19.5%	–	58.1%	61.4%	–	30.4%
C=C1[C@H](OC(C)=O)CC(=O)C(C)(C)/C=C/[C@@H](C)C(=O)[C@@]2(OC(C)=O)C[C@@](C)(OC(=O)c3ccccc3)[C@H](OC(C)=O)[C@@H]2[C@H]1OC(C)=O [ESULATIN I]	29.4%	8%	15.4%	19.9	23.8%	60.1%	3.9	12.7%
C=C1[C@H](OC(C)=O)C[C@@H](OC(=O)c2cccnc2)C(C)(C)/C=C/[C@@H](C)C(=O)[C@@]2(OC(C)=O)C[C@@](C)(OC(=O)c3cccnc3)[C@H](OC(C)=O)[C@@H]2[C@H]1OC(C)=O [ESULATIN K]	0.1%	7.5%	0.5%	19.8	0.6%	21.3%	7.2	1.3%
C=C1[C@H](OC(C)=O)C[C@@H](OC(=O)c2cccnc2)[C@](C)(OC(C)=O)C/C=C/[C@@H](C)C(=O)[C@@]2(OC(C)=O)C[C@@](C)(OC(=O)c3cccnc3)[C@H](OC(C)=O)[C@@H]2[C@H]1OC(C)=O [EUPHOSALICIN]	7.6%	0.9%	14.5%	12.3	18.1%	20%	1.9	6.3%

Reference: ChEMBL document CHEMBL1811799, “Jatrophane diterpenes from Euphorbia esula as antiproliferative agents and potent chemosensitizers to overcome multidrug resistance” (J Nat Prod, 2011)
